Measured values published in ChEMBL document CHEMBL1932938, “From COX-2 inhibitor nimesulide to potent anti-cancer agent: synthesis, in vitro, in vivo and pharmacokinetic evaluation” (Eur J Med Chem, 2012).

Legend:
[1] = tested on: SK-BR-3; test: Cell cycle arrest in human SK-BR-3 cells assessed as accumulation at Sub-G1 phase at 0.25 uM after 12 hrs using propidium iodide staining by FACS analysis; format: functional
[2] = tested on: SK-BR-3; test: Cell cycle arrest in human SK-BR-3 cells assessed as accumulation at G2/M phase at 5 uM after 18 hrs using propidium iodide staining by FACS analysis; format: functional
In short: (§1)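 SKBR-3 cells in RPMI1640 with 10% heat-inactivated FBS at 37 °C and 5% CO₂ were treated for the stated times. Cells were fixed overnight in 70% EtOH at −20 °C, then stained with propidium iodide buffer (38 mM sodium citrate pH 7.5, 69 µM PI, 120 µg/mL RNase A) for 15 min at room temperature in the dark. Up to 1×10⁴ gated cells were analyzed by flow cytometry, giving percent distribution per phase.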

[3] = tested on: SK-BR-3; test: Cell cycle arrest in human SK-BR-3 cells assessed as accumulation at G2/M phase at 5 uM after 24 hrs using propidium iodide staining by FACS analysis; format: functional; in short: as §1
[4] = tested on: SK-BR-3; test: Cell cycle arrest in human SK-BR-3 cells assessed as accumulation at G2/M phase at 0.25 uM after 12 hrs using propidium iodide staining by FACS analysis; format: functional; in short: as §1
[5] = tested on: HT-29; test: Cytotoxicity against human HT-29 cells after 48 hrs by MTT assay; format: functional, cell-based; conditions: HT-29, 48 h
In short: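 HT29 cells (ATCC) kept in RPMI1640 with 10% heat-inactivated FBS, L-glutamine and pyruvate at 37 °C, 5% CO2. Cells plated 24 h, then exposed 48 h to graded compound concentrations in DMSO (0.1% final) beside vehicle controls. Incubated 2 h with 0.5 mg/ml MTT, formazan dissolved in DMSO, A570 read. Six replicates; IC50 from viability.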

[6] = tested on: SK-BR-3; test: Cell cycle arrest in human SK-BR-3 cells assessed as accumulation at G1 phase at 0.25 uM after 12 hrs using propidium iodide staining by FACS analysis; format: functional; in short: as §1
[7] = tested on: SK-BR-3; test: Cell cycle arrest in human SK-BR-3 cells assessed as accumulation at S phase at 0.10 uM after 24 hrs using propidium iodide staining by FACS analysis; format: functional; in short: as §1
[8] = tested on: SK-BR-3; test: Cell cycle arrest in human SK-BR-3 cells assessed as accumulation at G1 phase at 0.10 uM after 12 hrs using propidium iodide staining by FACS analysis; format: functional; in short: as §1
[9] = tested on: SK-BR-3; test: Cell cycle arrest in human SK-BR-3 cells assessed as accumulation at G2/M phase at 0.25 uM after 24 hrs using propidium iodide staining by FACS analysis; format: functional; in short: as §1
[10] = tested on: SK-BR-3; test: Cell cycle arrest in human SK-BR-3 cells assessed as accumulation at G2/M phase at 0.50 uM after 24 hrs using propidium iodide staining by FACS analysis; format: functional; in short: as §1
[11] = tested on: HCC 2998; test: Growth inhibition of human HCC2998 cells after 48 hrs by SRB assay; format: functional
[12] = tested on: 786-0; test: Growth inhibition of human 786-0 cells after 48 hrs by SRB assay; format: functional
[13] = tested on: SK-BR-3; test: Cell cycle arrest in human SK-BR-3 cells assessed as accumulation at Sub-G1 phase at 0.50 uM after 24 hrs using propidium iodide staining by FACS analysis; format: functional
[14] = tested on: SK-BR-3; test: Cell cycle arrest in human SK-BR-3 cells assessed as accumulation at Sub-G1 phase at 0.25 uM after 18 hrs using propidium iodide staining by FACS analysis; format: functional
[15] = tested on: SK-BR-3; test: Cell cycle arrest in human SK-BR-3 cells assessed as accumulation at S phase at 0.25 uM after 12 hrs using propidium iodide staining by FACS analysis; format: functional
[16] = tested on: HT-29; test: Growth inhibition of human HT-29 cells after 48 hrs by SRB assay; format: functional
[17] = tested on: EKVX; test: Growth inhibition of human EKVX cells after 48 hrs by SRB assay; format: functional
[18] = tested on: SK-BR-3; test: Cell cycle arrest in human SK-BR-3 cells assessed as accumulation at G2/M phase at 0.10 uM after 24 hrs using propidium iodide staining by FACS analysis; format: functional; in short: as §1
[19] = tested on: SK-BR-3; test: Cell cycle arrest in human SK-BR-3 cells assessed as accumulation at G1 phase at 0.10 uM after 18 hrs using propidium iodide staining by FACS analysis; format: functional; in short: as §1
[20] = tested on: SK-BR-3; test: Cell cycle arrest in human SK-BR-3 cells assessed as accumulation at Sub-G1 phase at 5 uM after 12 hrs using propidium iodide staining by FACS analysis; format: functional
[21] = tested on: KM12; test: Growth inhibition of human KM12 cells after 48 hrs by SRB assay; format: functional
[22] = tested on: K562; test: Growth inhibition of human K562 cells after 48 hrs by SRB assay; format: functional

Compound: Cc1ccc(C)c(COc2cc(NC(=O)c3ccc4c(c3)OCO4)ccc2N(C)S(C)(=O)=O)c1
- Activity [1]: 6.85%
- Activity [2]: 21.8%
- Activity [3]: 28.29%
- Activity [4]: 13.35%
- IC50 [5]: 460 nM
- Activity [6]: 73.62%
- Activity [7]: 8.91%
- Activity [8]: 73.14%
- Activity [9]: 22.53%
- Activity [10]: 28.14%
- growth inhibition (GI) [11]: Dose-dependent effect
- TGI ([11]; HCC 2998, 48 h): 392 nM
- CC50 ([11]; HCC 2998, 48 h, read-out: LC50 (the source's name)): 2970 nM
- growth inhibition (GI) [12]: Dose-dependent effect
- GI50 ([12]; 786-0, 48 h): 191 nM
- TGI ([12]; 786-0, 48 h): 1110 nM
- CC50 ([12]; 786-0, 48 h, read-out: LC50 (the source's name)): > 100000 nM
- Activity [13]: 27.94%
- Activity [14]: 8.89%
- Activity [15]: 6.14%
- growth inhibition (GI) [16]: Dose-dependent effect
- GI50 ([16]; HT-29, 48 h): 77.2 nM
- TGI ([16]; HT-29, 48 h): 419 nM
- CC50 ([16]; HT-29, 48 h, read-out: LC50 (the source's name)): > 100000 nM
- GI50 [17]: 598 nM
- TGI [17]: > 100000 nM
- growth inhibition (GI) [17]: Dose-dependent effect
- CC50 ([17]; read-out: LC50 (the source's name)): > 100000 nM
- Activity [18]: 11.23%
- Activity [19]: 75.43%
- Activity [20]: 9.76%
- growth inhibition (GI) [21]: Dose-dependent effect
- GI50 ([21]; KM12, 48 h): 85.5 nM
- TGI ([21]; KM12, 48 h): 1130 nM
- CC50 ([21]; KM12, 48 h, read-out: LC50 (the source's name)): > 100000 nM
- growth inhibition (GI) [22]: Dose-dependent effect
- GI50 ([22]; K562, 48 h): 40.3 nM
- TGI ([22]; K562, 48 h): > 100000 nM
- CC50 ([22]; K562, 48 h, read-out: LC50 (the source's name)): > 100000 nM
